Legend:
Rattus norvegicus [1] = species: Rattus norvegicus; experiment: Inhibition against chloride conductance in rat extensor digitorum longus(EDL) muscle fibers in vitro; format: functional
Outline: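 Rat EDL fibres (Charles River Sprague-Dawley, normal diet) studied in vitro by square-pulse microelectrode method in normal and chloride-free medium at several drug concentrations. Chloride conductance = membrane conductance in normal minus chloride-free solution. Conductance–concentration curves fit to single-site binding equation by nonlinear least squares to give IC50 ± SD; 7–79 fibres from 2–16 muscles per concentration.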

Rattus norvegicus [2] = species: Rattus norvegicus; experiment: Liver cholesterol level in male Sprague-Dawley rats (fed with high cholesterol semisynthetic diet) after 1 week of treatment.; format: functional
Outline: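 Rats prefed high-cholesterol semisynthetic diet 1 week, then stratified by serum cholesterol into groups of six. Dosed 0.3 mmol/kg intragastrically twice daily in 0.25% methylcellulose for 1 week; controls got vehicle. Livers removed after exsanguination; cholesterol measured in lipid extracts. Mean ± SD, six rats.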

Rattus norvegicus [3] = species: Rattus norvegicus; experiment: Serum cholesterol level in male Sprague-Dawley rats (fed with high cholesterol semisynthetic diet) after 4 days of treatment.; format: functional, organism-based
Outline: (§1)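 Male Sprague-Dawley rats on a high-cholesterol semisynthetic diet for 1 week, then stratified-randomized into groups of six. Dosing was 0.3 mmol/kg twice daily by intragastric route in 0.25% methylcellulose for 1 week; controls received vehicle. Serum cholesterol was measured after 4 and 7 days of dosing. Values are mean ± SD of six rats.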

Rattus norvegicus [4] = species: Rattus norvegicus; experiment: Serum cholesterol level in male Sprague-Dawley rats (fed with high cholesterol semisynthetic diet) after 7 days of treatment; format: functional, organism-based; outline: as §1
Rattus norvegicus [5] = species: Rattus norvegicus; experiment: Serum cholesterol level in male Sprague-Dawley rats (fed with high cholesterol semisynthetic diet)before the treatment.; format: functional, organism-based
Outline: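 Male Sprague-Dawley rats fed a high-cholesterol semisynthetic diet for 1 week. Blood was drawn from the orbital plexus under ether anaesthesia before dosing (day -1) for serum cholesterol, which was used to stratify-randomize groups of six. Values are mean ± SD of six rats.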

Homo sapiens [6] = species: Homo sapiens; experiment: Inhibition against platelet aggregation induced by adenosine diphosphate (ADP) in vitro; format: functional
Outline: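 Human platelet-rich plasma from drug-free volunteers; compound preincubated 1 min before ADP (1–3 μM, lowest level giving maximal transmittance change). Aggregation followed by aggregometer for 6 min; IC50 for inhibition of the second phase of maximal aggregation, mean ± SEM, n = 4–10 donors.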

Homo sapiens [7] = species: Homo sapiens; experiment: Inhibition against platelet aggregation induced by arachidonic acid(AA) in vitro; format: functional
Outline: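 Human platelet-rich plasma from drug-free volunteers; compound preincubated 1 min before arachidonic acid (300–500 μM, lowest level giving maximal transmittance change). Aggregation read by aggregometer over 4 min; IC50 for inhibition of maximal aggregation, mean ± SEM, n = 4–10 donors.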

Row | SMILES | IC50 (Rattus norvegicus [1]) [µM] | Liver cholesterol (Rattus norvegicus [2]) | Serum cholesterol (Rattus norvegicus [3]) [mg/dL] | Serum cholesterol (Rattus norvegicus [4]) [mg/dL] | Serum cholesterol (Rattus norvegicus [5]) [mg/dL] | IC50 (Homo sapiens [6]) [µM] | IC50 (Homo sapiens [7]) [µM]
1 | CC[C@@H](Oc1ccc(Cl)cc1)C(=O)O | > 230 | 34.8 mg (g of tissue)-1 | 158 | 184 | 275 | 686 | 721
2 | CC(C)(Oc1ccc(Cl)cc1)C(=O)O [CLOFIBRIC ACID] |  | 41.9 mg (g of tissue)-1 | 113 | 149 | 271 | 1240 | > 4000
3 | CC[C@H](Oc1ccc(Cl)cc1)C(=O)O |  | 37.2 mg (g of tissue)-1 | 174 | 193 | 278 | 1180 | 1600
4 | C[C@H](Oc1ccc(Cl)cc1)C(=O)O |  | 45.4 mg (g of tissue)-1 | 107 | 184 | 279 | 998 | 1120
5 | C[C@@H](Oc1ccc(Cl)cc1)C(=O)O | > 230 | 40.8 mg (g of tissue)-1 | 116 | 119 | 276 | 201 | 253

From ChEMBL document CHEMBL1123854, “Dissociation of hypolipidemic and antiplatelet actions from adverse myotonic effects of clofibric acid related enantiomers” (J Med Chem, 1987)
